Assay results: ChEMBL document CHEMBL2407056, “3-(Oxazolo[4,5-b]pyridin-2-yl)anilides as a novel class of potent inhibitors for the kinetoplastid Trypanosoma brucei, the causative agent for human African trypanosomiasis” (Eur J Med Chem, 2013)
In brackets after ≈: the same amount, converted by molar mass.

How the values were obtained:
[1] = system: Trypanosoma brucei brucei; assay: Antitrypanosomal activity against Trypanosoma brucei brucei 427 bloodstream form after 48 hrs by Alamar blue assay; assay type: functional, organism-based; settings: Trypanosoma brucei, 427, 48 h
Method in brief: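 Bloodstream parasites in 384-well plates, 24 h preincubation at 37 °C/5% CO2. DMSO dilutions diluted 1:21 in DMEM and added to give final 41.67 to 0.0004 µM; 48 h incubation. 70% Alamar Blue in HMI-9 + 10% FCS added, 2 h at 37 °C then 22 h at room temperature; read at ex 535/em 590 nm.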

[2] = Selectivity index, ratio of IC50 for HEK293 cells to IC50 for Trypanosoma brucei brucei 427 bloodstream form; assay type: toxicity, cell-based; settings: human, read-out: Ratio IC50
Method in brief: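 HEK293 cells (55 µL of 72,727 cells/mL in DMEM + 10% FCS) in 384-well plates, 24 h at 37 °C/5% CO2. Drug diluted 1:21 from DMSO, final 83.34 to 0.0004 µM, 48 h. […] SI relative to T. b. brucei.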

[3] = Intrinsic clearance in human liver microsomes at 1 uM after 60 mins by LC-MS analysis; assay type: ADME, Microsome; settings: read-out: CLH
Method in brief: (§1)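 Compound at 1 µM final (1 in 500 dilution of stock) incubated at 37 °C with human liver microsomes in 0.1 M phosphate buffer pH 7.4, 0.4 mg/mL protein. First-order depletion rate from exponential decay fit used to derive in vitro CLint and half-life; predicted hepatic extraction ratio from scaled CLint with liver blood flow 20.7 mL/min/kg.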

[4] = Kinetic solubility of the compound in phosphate buffer at pH 2 by nephelometry; assay type: physicochemical; settings: read-out: Kinetic_solubility
[5] = Kinetic solubility of the compound in phosphate buffer at pH 6.5 by nephelometry; assay type: physicochemical; settings: read-out: Kinetic_solubility
Method in brief: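 DMSO stocks spiked into pH 6.5 phosphate buffer or 0.01 M HCl (about pH 2.0), final DMSO 1% (v/v). Solubility range determined by nephelometry.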

[6] = Partition coefficient, log D of the compound at pH 7.4 by HPLC analysis; assay type: physicochemical; settings: octanol/water
Method in brief: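 Chromatographic gradient HPLC: mobile phase 50 mM ammonium acetate pH 7.4 (or ammonium formate pH 3.0) with an acetonitrile gradient of 0–100% over 10 min; UV detection at 220 and 254 nm.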

[7] = Half life in human liver microsomes at 1 uM by LC-MS analysis; assay type: ADME, Microsome; method in brief: as §1
[8] = system: Trypanosoma cruzi; assay: Antitrypanosomal activity against Trypanosoma cruzi Tulahuen C2C4 amastigotes infected in rat L6 cells after 96 hrs by beta-galactosidase reporter gene assay; assay type: functional, organism-based; settings: Tulahuen C2C4, L6, 96 h
Method in brief: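 L-6 cells (2000/well, RPMI 1640 + 10% FBS, 2 mM L-glutamine) infected after 24 h with 5000 LacZ-expressing trypomastigotes. At 48 h the medium was replaced with eleven 3-fold drug dilutions (100 to 0.002 µg/mL). After 96 h, CPRG/Nonidet substrate added, colour read at 540 nm after 2–6 h. IC50 by linear regression from sigmoidal curves; benznidazole control.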

[9] = system: Plasmodium falciparum; assay: Antimicrobial activity against Plasmodium falciparum NF54 infected in human RBC after 48 hrs by [3H]hypoxanthine incorporation assay; assay type: functional, organism-based
Method in brief: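 Erythrocytic stage, drug-sensitive strain, in hypoxanthine-free RPMI 1640 with HEPES, NaHCO3, neomycin, Albumax, human A+ red cells at 2.5% haematocrit, 0.3% parasitaemia. Eleven 3-fold dilutions from 100 to 0.002 µg/mL; 37 °C, 4% CO2/3% O2/93% N2. ³H-hypoxanthine added at 48 h, further 24 h, then harvested and scintillation-counted. IC50 by linear regression; chloroquine control.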

[10] = system: L6; assay: Cytotoxicity against rat L6 cells after 70 hrs by Alamar blue assay; assay type: cell-based; settings: L6, 70 h
Method in brief: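 4000 L-6 cells per well in RPMI 1640 with L-glutamine and 10% FBS. Eleven 3-fold dilutions from 100 to 0.002 µg/mL for 70 h; Alamar Blue 2 h, fluorescence at ex 536/em 588 nm. IC50 by linear regression from sigmoidal curves; podophyllotoxin control.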

Structure (SMILES) | IC50 [1] | selectivity ratio [2] | also measured
COc1ccc(-c2nc3ncccc3o2)cc1NC(=O)c1ccco1 | 1100 nM | 74 | –
O=C(Nc1cc(-c2nc3ncccc3o2)ccc1Cl)c1ccco1 | > 10000 nM | – | –
O=C(Nc1cccc(-c2nc3ncccc3o2)c1)c1ccco1 | 340 nM | > 245 | –
Cc1ccc(-c2nc3ncccc3o2)cc1NC(=O)c1ccco1 | 6200 nM | 13 | –
Cc1ccc(NC(=O)c2ccco2)cc1-c1nc2ncccc2o1 | 940 nM | > 88 | –
Cc1ccc(NC(=O)c2occc2C)cc1-c1nc2ncccc2o1 | 570 nM | 145 | microsomal CLint at 1 µM [3]: 228 µL/min/mg; solubility kinetic [4]: 1.6 µg/mL (≈ 4.8 µM); solubility kinetic [5]: < 1.6 µg/mL; logD [6]: 3.3; half-life at 1 µM [7]: 8 min
Cc1ccc(NC(=O)c2cnco2)cc1-c1nc2ncccc2o1 | > 10000 nM | – | –
Cc1ccc(NC(=O)c2ccoc2)cc1-c1nc2ncccc2o1 | 310 nM | 103 | microsomal CLint at 1 µM [3]: 176 µL/min/mg; solubility kinetic [4]: 12.5 µg/mL (≈ 39.1 µM); solubility kinetic [5]: 6.3 µg/mL (≈ 19.7 µM); logD [6]: 2.7; half-life at 1 µM [7]: 10 min
Cc1ccc(NC(=O)c2cscn2)cc1-c1nc2ncccc2o1 | 2600 nM | 32 | –
O=C(Nc1ccc(F)c(-c2nc3ncccc3o2)c1)c1ccco1 | 290 nM | 290 | –
Cc1ccoc1C(=O)Nc1ccc(F)c(-c2nc3ncccc3o2)c1 | 100 nM | 840 | microsomal CLint at 1 µM [3]: 202 µL/min/mg; solubility kinetic [4]: 1.6 µg/mL (≈ 4.74 µM); solubility kinetic [5]: 1.6 µg/mL (≈ 4.74 µM); logD [6]: 2.9; half-life at 1 µM [7]: 9 min
O=C(Nc1ccc(F)c(-c2nc3ncccc3o2)c1)c1cnco1 | 2000 nM | 43 | microsomal CLint at 1 µM [3]: 14 µL/min/mg; solubility kinetic [4]: 6.3 µg/mL (≈ 19.4 µM); solubility kinetic [5]: 6.3 µg/mL (≈ 19.4 µM); logD [6]: 1.7; half-life at 1 µM [7]: 124 min
O=C(Nc1ccc(F)c(-c2nc3ncccc3o2)c1)c1ccoc1 | 120 nM | 680 | microsomal CLint at 1 µM [3]: 154 µL/min/mg; solubility kinetic [4]: 12.5 µg/mL (≈ 38.7 µM); solubility kinetic [5]: 6.3 µg/mL (≈ 19.5 µM); logD [6]: 2.4; half-life at 1 µM [7]: 11 min
O=C(Nc1ccc(F)c(-c2nc3ncccc3o2)c1)c1cscn1 | 760 nM | 110 | microsomal CLint at 1 µM [3]: 48 µL/min/mg; solubility kinetic [4]: 3.1 µg/mL (≈ 9.11 µM); solubility kinetic [5]: 3.1 µg/mL (≈ 9.11 µM); logD [6]: 2.3; half-life at 1 µM [7]: 36 min
O=C(Nc1cccc(-c2nc3ncc(-c4ccccc4)cc3o2)c1)c1ccco1 | 120 nM | 84 | –
COc1ccc(-c2cnc3nc(-c4cccc(NC(=O)c5ccco5)c4)oc3c2)cc1 | 630 nM | 130 | –
O=C(Nc1cccc(-c2nc3ncc(-c4ccc(Cl)cc4)cc3o2)c1)c1ccco1 | 550 nM | 150 | –
O=C(Nc1cccc(-c2nc3ncccc3[nH]2)c1)c1ccco1 | 780 nM | 54 | –
O=C(Nc1cccc(-c2nc3ncccc3[nH]2)c1)c1ccoc1 | 1000 nM | 39 | –
O=C(Nc1ccc(Cl)c(-c2nc3ccccc3o2)c1)c1ccco1 | > 10000 nM | – | –
CN(C(=O)c1ccoc1)c1ccc(Cl)c(-c2nc3ncccc3o2)c1 | > 10000 nM | – | –
CN(C(=O)c1ccccc1)c1ccc(Cl)c(-c2nc3ncccc3o2)c1 | > 10000 nM | – | –
O=C(Nc1ccc(Cl)c(-c2nc3ncccc3o2)c1)c1c[nH]cn1 | > 10000 nM | – | –
O=C(Nc1ccc(Cl)c(-c2nc3ncccc3o2)c1)c1cc2ccccc2o1 | > 10000 nM | – | –

Structure (SMILES) | IC50 [1] | selectivity ratio [2] | also measured
COc1ccccc1C(=O)Nc1ccc(Cl)c(-c2nc3ncccc3o2)c1 | > 10000 nM | – | –
COc1cccc(C(=O)Nc2ccc(Cl)c(-c3nc4ncccc4o3)c2)c1 | > 10000 nM | – | –
O=C(Nc1ccc(Cl)c(-c2nc3ncccc3o2)c1)c1ccccn1 | 5700 nM | 15 | –
O=C(Nc1ccc(Cl)c(-c2nc3ncccc3o2)c1)c1ccncc1 | 3400 nM | – | –
O=C(Nc1ccc(Cl)c(-c2nc3ncccc3o2)c1)c1cccnc1 | > 10000 nM | – | –
COCC(=O)Nc1ccc(Cl)c(-c2nc3ncccc3o2)c1 | > 10000 nM | – | –
Cc1ccoc1C(=O)Nc1cccc(-c2nc3ncccc3o2)c1 | 170 nM | 115 | microsomal CLint at 1 µM [3]: 181 µL/min/mg; solubility kinetic [4]: 6.3 µg/mL (≈ 19.7 µM); solubility kinetic [5]: 3.1 µg/mL (≈ 9.71 µM); logD [6]: 2.9; half-life at 1 µM [7]: 10 min
O=C(Nc1cccc(-c2nc3ncccc3o2)c1)c1cnco1 | 2900 nM | 29 | –
O=C(Nc1cccc(-c2nc3ncccc3o2)c1)c1ccoc1 | 600 nM | 89 | –
O=C(Nc1cccc(-c2nc3ncccc3o2)c1)c1cscn1 | 1300 nM | 63 | –
Cc1c(NC(=O)c2ccco2)cccc1-c1nc2ncccc2o1 | > 10000 nM | – | –
O=C(Nc1cccc(-c2nc3ncccc3o2)c1F)c1ccco1 | > 10000 nM | – | –
O=C(Nc1cccc(-c2nc3ncccc3o2)c1Cl)c1ccco1 | > 10000 nM | – | –
O=C(Nc1cc(-c2nc3ncccc3o2)ccn1)c1ccco1 | > 10000 nM | – | –
O=C(Nc1cc(-c2nc3ncccc3o2)ccc1F)c1ccco1 | 6300 nM | 13 | –
O=C(Nc1cncc(-c2nc3ncccc3o2)c1)c1ccco1 | > 10000 nM | – | –
O=C(Nc1cc(F)cc(-c2nc3ncccc3o2)c1)c1ccco1 | > 10000 nM | – | –
Cc1ccoc1C(=O)Nc1ccc(Cl)c(-c2nc3ncccc3o2)c1 | 650 nM | > 130 | –
O=C(Nc1ccc(Cl)c(-c2nc3ncccc3o2)c1)c1ccno1 | 3200 nM | – | –
O=C(Nc1ccc(Cl)c(-c2nc3ncccc3o2)c1)c1cnco1 | 1500 nM | > 45 | –
O=C(Nc1ccc(Cl)c(-c2nc3ncccc3o2)c1)c1cc[nH]n1 | > 10000 nM | – | –
O=C(Cn1ccnc1[N+](=O)[O-])NCc1ccccc1 [BENZNIDAZOLE] | – | – | EC50 [8]: 1460 nM
CCN(CC)CCCC(C)Nc1ccnc2cc(Cl)ccc12 (stereo not drawn) [CHLOROQUINE] | – | – | EC50 [9]: 6 nM
COc1cc([C@@H]2c3cc4c(cc3[C@H](O)[C@H]3COC(=O)[C@H]23)OCO4)cc(OC)c1OC [PODOFILOX] | – | – | EC50 [10]: 17 nM
